Screens as filed in PubChem.
Hits are enriched below; roughly 1.6% of the tested compounds scored in any of these assays.
RBBP9 inhibitor = blocks human serine hydrolase RBBP9. inhibition, % at 7.94 µM. AID 1515. O75884. recombinant RBBP9, FP-Rh probe fluorescence polarization. 220,000 compounds, 0.2% hits;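 active = inhibition above the campaign mean of all tested compounds plus 3 SD, cut at about 14% in these data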;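 also: plate controls were DMSO wells with RBBP9 for no effect and wells lacking RBBP9 protein for full effect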
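Measured by – fluorescence polarization · Test system – RBBP9 protein · Input – 2.5 µM RBBP9 dispensing solution, before mixing · Measure – percent inhibition from mP, scaled between DMSO and no-protein wells · Benchmarks – DMSO-treated enzyme wells and wells lacking RBBP9 · Times – preincubation 30 min plus labeling 45 min at 25 °C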
TbHK1 inh = T. brucei hexokinase 1 inhibition; recombinant TbHK1, G6PDH-coupled NADH A340; 220,000 compounds, 0.11% hits; inhibition, % at 10 µM;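 active = inhibition of 50% or more in the single-dose primary screen; inactive = inhibition below 50%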
Yeast growth inh = reduces growth of yeast BB579 in restrictive medium; 140,000 compounds, 0.51% hits; inhibition, % at 10 µM; S. cerevisiae BB579 growth, OD615, 48 h; AID 804;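 active = inhibition above a set limit, 3 SD over the mean compound inhibition, cut at about 44% in these data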
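Material: Saccharomyces cerevisiae DeaD strain BB579, replicative lifespan model yeast; buffer or medium: CSMM-D restrictive synthetic medium containing dextrose (glucose); compound: 10 µM single dose, DMSO 0.25%; timing: 48 h compound exposure at 30 °C after 4 h preincubation; signal: turbidity as optical density at 615 nm; benchmarks: positive control amphotericin B 10 µg/mL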
SDO1 yeast rescue = restores growth of sdo1-depleted yeast; S. cerevisiae sdo1-depleted JHY4D growth rescue, OD600 30 h; active compounds read high; pdr5 snq2 efflux-pump mutant strain; z-score at 10 µM; 140,000 compounds, 0.21% hits;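 active = z-score above 3 at both the 24 hr and the 30 hr optical density reads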;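 also: z-score against mean and SD of all compound wells on the same plate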
Yeast lifespan up = yeast lifespan extension | 130,000 compounds, 0.68% hits | S. cerevisiae growth with nicotinamide, OD615; deaD strain in restrictive glucose medium | inhibition of the nicotinamide effect, % at 10 µM;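 active = inhibition above a set limit, placed 3 SD over the median of all compounds, cut at about 26% in these data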;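 also: 0% = nicotinamide-treated wells and 100% = cells grown without nicotinamide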
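assay system = DeaD-strain S. cerevisiae | measured by = absorbance at 615 nm | probe or stimulus = nicotinamide 1.5 mM | buffer or medium = CSMM-D glucose medium, restrictive | times = 48 h at 30 °C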
p47phox inh = blocks human p47phox regulatory protein of NADPH oxidases | P14598 | p47phox/p22phox peptide binding, fluorescence polarization, 2 h | inhibition, % at 24.7 µM | 220,000 compounds, 0.53% hits;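 active = inhibition above about 30%, limit read from the data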;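 also: 0% = p47phox with labelled peptide and 100% = labelled peptide alone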
Target sequence (P14598 whole entry, looked up): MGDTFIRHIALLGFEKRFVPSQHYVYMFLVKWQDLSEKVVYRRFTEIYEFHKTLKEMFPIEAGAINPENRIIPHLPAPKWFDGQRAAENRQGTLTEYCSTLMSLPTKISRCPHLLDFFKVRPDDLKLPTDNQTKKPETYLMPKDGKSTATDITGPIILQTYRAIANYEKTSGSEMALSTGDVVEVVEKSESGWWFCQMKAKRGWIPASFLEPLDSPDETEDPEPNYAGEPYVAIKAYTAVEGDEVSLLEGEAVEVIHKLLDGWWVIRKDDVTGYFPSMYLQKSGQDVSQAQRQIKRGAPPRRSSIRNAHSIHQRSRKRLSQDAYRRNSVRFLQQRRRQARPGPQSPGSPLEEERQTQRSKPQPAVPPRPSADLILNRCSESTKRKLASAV
An asterisk follows results filed as active; . = no result shown.

SMILES	RBBP9 inhibitor	TbHK1 inh	Yeast growth inh	SDO1 yeast rescue	Yeast lifespan up	p47phox inh
CN(C)CC(=O)c1ccc(-c2ccccc2)cc1	-8	-2	2	-0.01	-8	44*
Nc1c(C(=O)O)sc2nc3c(cc12)CCCC3	-11	-8	.	.	.	-25
Cc1ccc(N(C(=O)c2csnn2)C(C(=O)NC(C)(C)C)c2cccs2)cc1 (stereo not drawn)	-2	28	-1	-0.68	-4	-2
Cc1cccc(OCCCC(=O)Nc2ccc(Br)cc2)c1	-4	-3	-44	-1.1	-7	-10
O=C1C(=O)N(CCN2CCOCC2)C(c2ccccn2)/C1=C(/O)c1ccccc1 (stereo not drawn)	0	-30	-25	0.28	26*	-10
CC(C)c1ccc2occ(-c3nn[nH]n3)c(=O)c2c1	-5	3	-27	0	59*	9
CCOCCCN1CN(Cc2ccco2)CNC1=S	1	-5	.	.	.	-14
NC(=O)c1nn(-c2ccccc2)nc1NC(=O)CN1CCOCC1	-4	-9	.	.	.	-10
Cc1ccc2[nH]c3c(c2c1)CCc1cn[nH]c1-3	3	2	92*	-3.2	-19	-7
CC(C)(C)c1ccc(OCC(=O)NNC(=O)CCc2ccccc2)cc1	3	3	-30	0	-26	61*
CC(=O)N1CC(=O)N(Cc2ccccc2)/C(=C/c2ccccc2)C1=O	-4	-3	.	.	.	134*
COc1ccc(-c2cc(C(=O)N3CCN(c4ncccn4)CC3)c3ccccc3n2)c(OC)c1	-5	-17	59*	-1.3	-5	-5
CN(C)/C=C(/C(=O)c1ccc(Cl)cc1Cl)S(=O)(=O)c1ccc(Cl)cc1	-9	5	-49	-0.72	69*	-4
CCN1/C(=C(\O)c2ccccc2)C(=O)c2ccccc2S1(=O)=O	2	2	100*	-1.1	-25	0
Cn1nnnc1SCC(=O)N(C1CCCCC1)C1CCS(=O)(=O)C1 (stereo not drawn)	-10	0	.	.	.	-4
O=c1c(Cc2ccccc2)c(O)ccn1Cc1ccco1	-10	1	.	.	.	-7
COc1ccc(NC(=O)/C(Cl)=C(/Cl)S(=O)Cc2ccccc2)cn1 (stereo not drawn)	1	-2	-58	-2.5	53*	-19
COc1cc(NC(=O)CN(C)Cc2cccc(F)c2)c(C)cc1[N+](=O)[O-]	-7	-5	.	.	.	-7
CCCc1cc(=O)n2c([nH]c3ccccc32)c1C#N	-9	-16	-10	0.02	-4	48*
COC(=O)Cn1c(O)c(N=NC(=O)c2ccc3c(c2)OCO3)c2ccccc21	-2	-10	.	.	.	-1
COc1cc(OC)cc(-c2nnc(Nc3nc4c(F)cccc4s3)o2)c1	7	-20	-21	0.04	-3	12
O=C(Cn1ncc(Cl)c(Cl)c1=O)c1ccc(Cl)cc1	-2	0	12	-2.2	.	-2
Cc1onc(-c2c(Cl)cccc2Cl)c1C(=O)N=S(C)(=O)c1ccccc1 (stereo not drawn)	-3	-5	.	.	.	-9
COC(=O)C1=C(N)OC2=C(C(=O)CC(C)(C)C2)C1c1cccs1 (stereo not drawn)	-5	-4	-49	-0.07	35*	-3
O=C(CCc1ccccc1)NNC(=O)COc1ccccc1	-8	-2	6	0.8	-13	-3
SMILES	RBBP9 inhibitor	TbHK1 inh	Yeast growth inh	SDO1 yeast rescue	Yeast lifespan up	p47phox inh
COc1ccccc1NC(=O)c1ccc(CN2CCOCC2)cc1	-5	-4	-41	-0.02	-7	66*
Cc1cccc(OC(=O)CCN2C(=O)C3C4C=CC(C5CC45)C3C2=O)c1C (stereo not drawn)	-6	7	.	.	.	-2
Cc1nc(NCCOc2ccccc2)sc1C(=O)Nc1ccccc1	-3	6	.	.	.	-5
Cc1cc(NS(=O)(=O)c2ccc(Cl)cc2)nn1CC(=O)NCc1ccco1	-5	4	-101	0.56	-10	55*
O=C(c1ccc(OCC2CCCO2)cc1)N1CCN(c2ccccc2)CC1 (stereo not drawn)	-2	0	-39	0.54	-7	-5
N#Cc1ccccc1Cn1c(=O)n(Cc2ccc(C(=O)NCc3ccco3)cc2)c(=O)c2ccccc21	-7	3	-38	1.5	-10	30*
Cn1ccnc1C(O)c1ccccc1 (stereo not drawn)	-9	4	.	.	.	1
O=c1[nH]c2ccccc2c2nc3ccccn3c12	-6	2	80*	-0.33	-26	3
